# RAD52 inh: RAD52 (human) annealing inhibition | hit rate 0.46% among 360,000 | inhibition, % at 18.7 µM | recombinant RAD52 DNA annealing, FRET fluorescence | P43351;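 active = every replicate showing at least 50% inhibition; inconclusive = mean inhibition at least 50% but not in every replicate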
# RAD54 branch: inhibitors of human RAD54 branch migration; Q92698; RAD54 Holliday junction branch migration, FAM/BHQ fluorescence; inhibition, % at 10.4 µM; hit rate 0.14% among 360,000; AID 602329;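 active = mean normalized replicate activity at least 40 and at least half of replicates scoring 40 or more; inconclusive = only one of the two criteria met; inactive = mean below 40 and under half of replicates reaching 40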;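 also: 0% = median of neutral control wells and 100% = median of positive control wells; inhibitors cause a drop in the FAM fluorescence signal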
# dFosB activator: activators of mouse delta FosB homodimer; P13346; purified delta FosB, TAMRA-CDK5 oligo fluorescence polarization; percent of positive-control signal above neutral wells; activation, % at 25 µM; hit rate 0.99% among 340,000;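 active = mean activation above about 17%, with every replicate also reaching it, limit read from the data, passing the limit was not always enough; inconclusive = only one of the two conditions met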
# Target sequence (P13346 whole entry, looked up): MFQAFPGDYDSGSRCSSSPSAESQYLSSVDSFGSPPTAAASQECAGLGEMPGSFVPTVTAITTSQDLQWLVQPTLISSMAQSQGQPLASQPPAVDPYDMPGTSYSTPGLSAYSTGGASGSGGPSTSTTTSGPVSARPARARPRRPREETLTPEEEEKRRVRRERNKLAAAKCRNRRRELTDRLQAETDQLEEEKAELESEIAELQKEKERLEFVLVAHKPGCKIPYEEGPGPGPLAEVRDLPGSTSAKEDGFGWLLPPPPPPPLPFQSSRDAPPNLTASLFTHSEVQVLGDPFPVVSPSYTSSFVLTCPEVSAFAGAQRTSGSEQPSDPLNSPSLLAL
# S100A4 inh HTS: blocks human S100A4 binding to myosin IIA peptide. S100A4/TAMRA-MyoIIA peptide fluorescence polarization. inhibition, % at 10.7 µM. hit rate 0.14% among 360,000. AID 652163;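 active = mean inhibition of at least 70% across replicates, with every replicate also reaching that level; inconclusive = mean inhibition reaches 70% but some replicates fall short; inactive = mean inhibition below 70%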
# Target sequence (P26447 whole entry, looked up): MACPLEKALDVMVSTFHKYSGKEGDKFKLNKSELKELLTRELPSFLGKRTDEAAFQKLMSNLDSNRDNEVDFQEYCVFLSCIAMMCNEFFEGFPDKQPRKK
#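 Test system: S100A4 monomer protein; Medium: HEPES pH 7.2 with CaCl2, KCl, NaCl, DTT, Triton; Probe or stimulus: TAMRA-labelled myosin IIA heavy-chain peptide probe, 5 nM; Doses: one dose per compound; Times: polarization read 5 min after assay mix addition, stable 5–60 min; Benchmarks: neutral control DMSO, positive control TFP.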
# MLL AF4-AF9 inh: inhibitors of human MLL-AF4/AF9 interaction; hit rate 0.47% among 350,000; inhibition, % at 10 µM; P42568; AlphaScreen, biotin-AF4 peptide binding to FLAG-AF9; AID 651704;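 active = every replicate reaching a set inhibition limit, whatever the replicate mean, cut at about 25% in these data; inconclusive = mean inhibition reaches that limit but some replicates miss it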;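 also: 0% = plate neutral control median and 100% = total signal loss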
# * hit, by the source's call; i = inactive; u = inconclusive; x = no result given; + = active, no number; ! = not active in a repeat. Compounds with a hit are over-represented: about 1.5% of the library has one in this group of screens.
SMILES,RAD52 inh,RAD54 branch,dFosB activator,S100A4 inh HTS,MLL AF4-AF9 inh
CC[C@@H](C)[C@H](CNC)NC[C@@H](Cc1cccc2ccccc12)NCCc1cccc(C(F)(F)F)c1,14,5,19*,-10,x
Cc1ncc(CO)c(/C=N/NC(=O)c2cc(Br)ccc2O)c1O,-39,x,-11,1,28*
Cc1cc(C)n2c(Nc3ccc4c(c3)OCCO4)c(-c3ccccn3)nc2n1,-2,x,x,-7,18
CSc1ccccc1NC(=O)Cn1c([N+](=O)[O-])cnc1C,-6,6,-1,0,42*
CN1/C(=C\C=C2/SC(=S)NC2=O)C(C)(C)c2ccccc21,i,x,70*,104*,7
CO[C@H]1CN(C)C(=O)c2cc(NC(=O)Nc3ccc(Cl)cc3)ccc2OC[C@H](C)N(C(=O)Nc2c(C)noc2C)C[C@H]1C,x,4,x,x,x
O=C(C1CC1)N1C[C@@H]2N[C@H](C1)C2c1ccc(/C=C/c2ccccc2)cc1 (stereo partly specified),51*!,x,x,-9,10
COc1cccc(CN2CCC3(CC2)CN(C(=O)C2CC2)[C@H](CO)c2c3c3ccc(OC)cc3n2C)c1,18,x,x,-1,8
COc1cccc(-c2ccc(C3[C@@H]4CN(C(=O)C5CC5)C[C@H]3N4)cc2)c1 (stereo partly specified),44,x,x,-8,-10
CCn1c(/C=C\c2ccccc2C)nc2ccccc2c1=O,-5,3,-17,-2,31*
COc1ccc(CN(C)C[C@@H]2Oc3ccc(NC(=O)Nc4ccccc4)cc3C(=O)N([C@@H](C)CO)C[C@H]2C)cc1,17,53*,x,4,-6
CC(C)NC(=O)Nc1ccc2c(c1)C(=O)N([C@@H](C)CO)C[C@H](C)[C@H](CN(C)C(=O)c1ccncc1)OCCCC[C@H](C)O2,16,3,x,96*,-1
COc1ccc(S(=O)(=O)Nc2ccc3c(c2)C(=O)N([C@@H](C)CO)C[C@@H](C)[C@@H](CN(C)C)O3)cc1,-4,x,x,-11,-3
Cc1ccc(-n2c(=O)cc(N3CC(C)OC(C)C3)[nH]c2=O)cc1 (stereo unspecified),-5,5,10,-6,44*
C[C@H](CO)N1C[C@H](C)[C@@H](CN(C)Cc2ccncc2)OCCCC[C@H](C)Oc2ccc(NS(=O)(=O)c3ccccc3)cc2C1=O,8,5,x,-2,-5
CN=c1scc(-c2ccccc2F)n1/N=C/c1ccc[nH]1,-4,x,-2,21,45*
CCCn1c(=S)[nH]c2cc(OC)c(OC)cc2c1=O,-11,6,-2,0,-10
CN(C)c1ccc(Nc2ncnc3ccc(Br)cc23)cc1,-19,-3,-9,-7,26*
Cc1ccccc1N/N=C/c1c(C)nc2ccccn12,-8,12,-4,-1,26*
CC(C)c1c(C(=O)N/N=C/c2ccc3c(c2)OCO3)nnn1-c1nonc1N,-3,-5,4,13,0
C[C@H](CO)N1C[C@H](C)[C@@H](CN(C)Cc2ccc(Cl)c(Cl)c2)Oc2ccc(NS(=O)(=O)c3ccccc3)cc2CC1=O,64*,-6,x,9,0
O=C(C=P(c1ccccc1)(c1ccccc1)c1ccccc1)c1ccccc1-c1ccccc1C(=O)C=P(c1ccccc1)(c1ccccc1)c1ccccc1,-60,x,36*,-5,8
CN1CCN(CCC=C2c3ccccc3Sc3ccc(S(=O)(=O)N(C)C)cc32)CC1,49,2,-2,7,17
Fc1ccc2[nH]c3c(N4CCc5ccccc5C4)ncnc3c2c1,-7,1,x,1,-2
COc1ccc2c3c([nH]c2c1)[C@H](CO)N(C(=O)NC(C)C)CC31CN(Cc2ccc(F)cc2)C1,19,x,x,5,31*
SMILES,RAD52 inh,RAD54 branch,dFosB activator,S100A4 inh HTS,MLL AF4-AF9 inh
CC1=NN(c2ccccc2)C(=O)/C1=C\C=C1/N(C)c2ccccc2C1(C)C,-13,x,-9,-23,36*
O=C(Nc1ccc(S(=O)(=O)N2CCCCC2)cc1)C1CC(=O)N(Cc2ccccc2)C1 (stereo unspecified),-20,-18,-9,+,-38
C[C@H]1CN([C@@H](C)CO)S(=O)(=O)c2ccc(-c3cncnc3)cc2O[C@@H]1CN(C)C,5,-2,x,1,-3
CC(C)c1cn(CC[C@H]2CC[C@@H](NC(=O)C3CCCC3)[C@@H](CO)O2)nn1,5,9,x,-4,1
CO[C@@H]1CN(C)C(=O)c2cc(NS(=O)(=O)c3ccc(Cl)cc3)ccc2OC[C@@H](C)NC[C@@H]1C,-6,-14,x,-4,-3
C[C@H](CO)N1C[C@H](C)[C@H](CN(C)C(=O)CN(C)C)Oc2cc(C#Cc3ccccc3)ccc2S1(=O)=O,60*,8,x,-2,16
COc1ccc2c3c([nH]c2c1)[C@@H](CO)N(C(=O)Cc1ccccc1)CC31CN(C)C1,15,x,x,-15,-1
Nc1c(C(=O)NCc2ccc3c(c2)OCO3)nnn1Cc1ccc(Br)cc1,-51,-5,20*,-12,2
COc1cccc(NC(=O)Nc2ccc3c(c2)C(=O)N(C)C[C@H](OC)[C@H](C)CN(C)[C@H](C)CO3)c1,89*,0,x,29,11
NC(=S)N=Nc1c(O)n(C2OC(=O)c3ccccc32)c2ccccc12 (stereo unspecified),x,-6,26*,x,x
Cc1[nH]c2ccccc2c1N=Nc1ccc(F)cc1,-11,x,-13,-1,30*
Cc1ccc(Cc2c(C)nc3nc(SCC(=O)NCCCN4CCCCCC4)nn3c2C)cc1,32,x,x,0,33*
C[C@H](CO)N1C[C@H](C)[C@H](CN(C)C(=O)Nc2cc(F)ccc2F)Oc2ncc(C#CCN(C)C)cc2C1=O,-18,-13,x,2,2
O=C(O)CCNc1cc(N2CCN(C(=O)c3ccco3)CC2)c2noc3c2c1C(=O)c1ccccc1-3,i,-280,-60,-42,56*
Cc1ccc(S(=O)(=O)NC[C@H]2CC[C@H]3[C@H](CN3Cc3cc(F)ccc3F)O2)cc1,61*,x,x,3,-1
CC=Cc1ccc2n(c1=O)C[C@H]1[C@H](CO)[C@@H](C(=O)N(C)C)[C@@H]2N1CC1CCCC1 (mixture of isomers),-7,x,x,1,-10
COc1ccc(S(=O)(=O)N(C)C[C@H]2Oc3ncc(/C=C/c4ccccc4)cc3C(=O)N([C@@H](C)CO)C[C@H]2C)cc1,x,-1,x,x,x
COc1ccc([N+](=O)[O-])cc1Nc1c2ccccc2nc2ccccc12,-7,7,1,-3,4
C[C@H](CO)N1C[C@H](C)[C@H](CN(C)Cc2ccc(Oc3ccccc3)cc2)Oc2ccc(NC(=O)Nc3ccc(C(F)(F)F)cc3)cc2C1=O,40,3,x,-1,1
C[C@H]1CN([C@@H](C)CO)C(=O)c2cccc(NC(=O)c3cnccn3)c2O[C@@H]1CN(C)Cc1ccc2c(c1)OCO2,-14,-2,x,1,1
CCc1cccc(C)c1NC(=S)NCCc1c(C)[nH]c2ccc(C)cc12,-17,-13,-8,-10,44*
C[C@@H]1CN([C@H](C)CO)C(=O)c2cc(C#CC3CC3)cnc2O[C@@H]1CN(C)S(C)(=O)=O,13,6,x,117*,-7
CCC(=O)Nc1nnc(S(=O)(=O)N(C)c2ccccc2)s1,-14,-45,-8,-1,-4
O=C(N/N=C/c1ccncc1)/C(=C/c1ccccc1)NC(=O)c1ccccc1,-19,1,-6,-9,-1
